{"data": "Assay results collected from several papers", "target": "Protein kinase C alpha type (PRKCA, Homo sapiens, UniProt P17252)"}
{"SMILES": "Cc1[nH]c(/C=C2\\C(=O)Nc3ccc(F)cc32)c(C)c1C(=O)N[C@H]1CCN(C(=O)N(C)C)C1", "read-out": "enzyme activity", "mode": "inhibitor", "concentration": "1 µM", "endpoint": "remaining activity", "value": "106%"}
{"SMILES": "CS(=O)(=O)Nc1cccc(-c2csc(NC(=O)CSc3nc4nccnc4c(=O)n3CCc3ccccc3)n2)c1", "read-out": "enzyme activity", "mode": "inhibitor", "concentration": "10 µM", "endpoint": "inhibition", "value": "1%"}
{"SMILES": "Oc1cccc(-c2nc(N3CCOCC3)c3oc4ncccc4c3n2)c1", "read-out": "enzyme activity", "mode": "inhibitor", "concentration": "10 µM", "endpoint": "remaining activity", "value": "93%"}
{"SMILES": "CN(C)C[C@H]1CCn2c(c(C3=C(c4cn(C)c5ccccc45)C(=O)NC3=O)c3ccccc32)C1", "read-out": "cell-free assay", "concentration": "0.5 µM", "endpoint": "remaining signal", "value": "2.58%"}
{"SMILES": "Cc1ccc(C(=O)NCc2ccsc2)cc1C#Cc1cn(C(C)C)c2ncnc(N)c12", "read-out": "enzyme activity", "mode": "inhibitor", "concentration": "1 µM", "endpoint": "activity vs control", "value": "92%"}
{"SMILES": "Cn1c(=O)n(-c2ccc(C(C)(C)C#N)cc2)c2c3cc(-c4cnc5ccccc5c4)ccc3ncc21", "read-out": "enzyme activity", "mode": "inhibitor", "concentration": "10 µM", "endpoint": "remaining activity", "value": "87%"}
{"SMILES": "CN(C)CCCn1cc(C2=C(c3c[nH]c4ccccc34)C(=O)NC2=O)c2ccccc21", "read-out": "cell-free assay", "concentration": "0.5 µM", "endpoint": "remaining signal", "value": "6.27%"}
{"SMILES": "COc1cc(/C=C/C(=O)CC(=O)/C=C/c2ccc(O)c(OC)c2)ccc1O", "read-out": "enzyme activity", "mode": "inhibitor", "concentration": "1 µM", "endpoint": "activity vs control", "value": "106%"}
{"SMILES": "Cc1cc(NC(=O)c2cccc3cc(-c4cccc5[nH]nc(N)c45)ccc23)ccc1F", "read-out": "enzyme activity", "mode": "inhibitor", "concentration": "0.1 µM", "endpoint": "activity vs control", "value": "95%"}
{"SMILES": "CC(C)(C)c1nc2c(s1)c1nc(N)ncc1c1ccc(NS(=O)(=O)c3c(F)cccc3F)c(F)c12", "read-out": "enzyme activity", "mode": "inhibitor", "technique": "radiometric", "concentration": "1 µM", "endpoint": "remaining activity", "value": "107%"}
{"SMILES": "CCN(CC)CCNC(=O)c1c(C)[nH]c(/C=C2\\C(=O)Nc3ccc(F)cc32)c1C", "read-out": "enzyme activity", "mode": "inhibitor", "concentration": "0.1 µM", "endpoint": "remaining activity", "value": "101%"}
{"SMILES": "COc1cc2ncnc(Nc3ccc(Oc4ccccc4)c(C)c3C)c2cc1OC", "read-out": "enzyme activity", "mode": "inhibitor", "concentration": "1 µM", "endpoint": "inhibition", "value": "8%"}
{"SMILES": "CCCS(=O)(=O)Nc1ccc(F)c(C(=O)c2c[nH]c3ncc(-c4ccc(Cl)cc4)cc23)c1F", "read-out": "enzyme activity", "mode": "inhibitor", "concentration": "1 µM", "endpoint": "inhibition", "value": "< 10%"}
{"SMILES": "FC(F)(F)Oc1cccc(-c2cnc3ccc(-c4ccncc4)nn23)c1", "read-out": "enzyme activity", "mode": "inhibitor", "technique": "radiometric", "concentration": "1 µM", "endpoint": "activity vs control", "value": "96%"}
{"SMILES": "Cc1ccc(Nc2nccc(N(C)c3ccc4c(C)n(C)nc4c3)n2)cc1S(N)(=O)=O", "read-out": "enzyme activity", "mode": "inhibitor", "concentration": "10 µM", "endpoint": "inhibition", "value": "10%"}
{"SMILES": "CCN(CC)c1ccc(C2=NNC(=O)CC2C)cc1[N+](=O)[O-] (stereo not shown)", "read-out": "enzyme activity", "mode": "inhibitor", "concentration": "10 µM", "endpoint": "remaining activity", "value": "21%"}
{"SMILES": "C=CC(=O)Nc1cc(Nc2nccc(Nc3cc(Cl)c(F)cc3C(C)(C)O)n2)c(OC)cc1N1CC[C@@H](N(C)C)C1", "read-out": "enzyme activity", "mode": "inhibitor", "concentration": "1 µM", "endpoint": "inhibition", "value": "13%"}
{"SMILES": "O=C(Nc1cnn(-c2csc(C(=O)NC3COC3)c2)c1)Nc1ccccc1Cl", "read-out": "enzyme activity", "mode": "inhibitor", "concentration": "5 µM", "endpoint": "remaining activity", "value": "101%"}
{"SMILES": "Cc1ccc(-n2nc(C(C)(C)C)cc2NC(=O)Nc2ccc(OCCN3CCOCC3)c3ccccc23)cc1", "read-out": "enzyme activity", "mode": "inhibitor", "concentration": "10 µM", "endpoint": "inhibition", "value": "9%"}
{"SMILES": "Cc1ccc(NC(=O)c2ccc(C)c(C(F)(F)F)c2)cc1C#Cc1nn(C2CCC(O)CC2)c2ncnc(N)c12 (stereo not shown)", "read-out": "cell-free assay", "concentration": "10 µM", "endpoint": "remaining signal", "value": "110%"}
{"SMILES": "O=C1NC(=O)c2cc(Nc3ccc(F)cc3)c(Nc3ccc(F)cc3)cc21", "read-out": "cell-free assay", "concentration": "0.5 µM", "endpoint": "remaining signal", "value": "99.3%"}
{"SMILES": "COc1cc(Nc2cnc(C#N)c(O[C@H](C)CN(C)C)n2)ncc1-c1cnn(C)c1", "read-out": "enzyme activity", "mode": "inhibitor", "technique": "radiometric", "concentration": "1 µM", "endpoint": "remaining activity", "value": "115%"}
